Test results reported in ChEMBL document CHEMBL4000219, “Synthesis and biological evaluation of naphthoquinone-coumarin conjugates as topoisomerase II inhibitors” (Bioorg Med Chem Lett, 2017).
Calls of active or inactive are those of the source. No cut-off for these calls is given here.

Legend:
Escherichia coli [1] = assay: Inhibition of Escherichia coli DNA topisomerase-1 assessed as reduction in enzyme-mediated relaxation of supercoiled pBlueScript 2 KS+ DNA substrate at 100 uM after 1 hr by agarose gel electrophoresis method
In short: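 2.5U E. coli TopoI acting on supercoiled monomer substrate, in 1% (v/v) DMSO. Chloroquine and etoposide as controls. Agarose gel run without ethidium bromide separates supercoiled substrate from relaxed products.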

[2] = target: T1, DNA topoisomerase 2-alpha (Homo sapiens, UniProt P11388); assay: Poison activity at human topoisomerase-2 alpha expressed in baculovirus infected insect cells assessed as stabilization of cleavage complex at 100 uM using pRYG DNA as substrate after 10 mins by ethidium bromide staining based agarose gel electrophoresis method
T1 sequence (P11388 whole entry): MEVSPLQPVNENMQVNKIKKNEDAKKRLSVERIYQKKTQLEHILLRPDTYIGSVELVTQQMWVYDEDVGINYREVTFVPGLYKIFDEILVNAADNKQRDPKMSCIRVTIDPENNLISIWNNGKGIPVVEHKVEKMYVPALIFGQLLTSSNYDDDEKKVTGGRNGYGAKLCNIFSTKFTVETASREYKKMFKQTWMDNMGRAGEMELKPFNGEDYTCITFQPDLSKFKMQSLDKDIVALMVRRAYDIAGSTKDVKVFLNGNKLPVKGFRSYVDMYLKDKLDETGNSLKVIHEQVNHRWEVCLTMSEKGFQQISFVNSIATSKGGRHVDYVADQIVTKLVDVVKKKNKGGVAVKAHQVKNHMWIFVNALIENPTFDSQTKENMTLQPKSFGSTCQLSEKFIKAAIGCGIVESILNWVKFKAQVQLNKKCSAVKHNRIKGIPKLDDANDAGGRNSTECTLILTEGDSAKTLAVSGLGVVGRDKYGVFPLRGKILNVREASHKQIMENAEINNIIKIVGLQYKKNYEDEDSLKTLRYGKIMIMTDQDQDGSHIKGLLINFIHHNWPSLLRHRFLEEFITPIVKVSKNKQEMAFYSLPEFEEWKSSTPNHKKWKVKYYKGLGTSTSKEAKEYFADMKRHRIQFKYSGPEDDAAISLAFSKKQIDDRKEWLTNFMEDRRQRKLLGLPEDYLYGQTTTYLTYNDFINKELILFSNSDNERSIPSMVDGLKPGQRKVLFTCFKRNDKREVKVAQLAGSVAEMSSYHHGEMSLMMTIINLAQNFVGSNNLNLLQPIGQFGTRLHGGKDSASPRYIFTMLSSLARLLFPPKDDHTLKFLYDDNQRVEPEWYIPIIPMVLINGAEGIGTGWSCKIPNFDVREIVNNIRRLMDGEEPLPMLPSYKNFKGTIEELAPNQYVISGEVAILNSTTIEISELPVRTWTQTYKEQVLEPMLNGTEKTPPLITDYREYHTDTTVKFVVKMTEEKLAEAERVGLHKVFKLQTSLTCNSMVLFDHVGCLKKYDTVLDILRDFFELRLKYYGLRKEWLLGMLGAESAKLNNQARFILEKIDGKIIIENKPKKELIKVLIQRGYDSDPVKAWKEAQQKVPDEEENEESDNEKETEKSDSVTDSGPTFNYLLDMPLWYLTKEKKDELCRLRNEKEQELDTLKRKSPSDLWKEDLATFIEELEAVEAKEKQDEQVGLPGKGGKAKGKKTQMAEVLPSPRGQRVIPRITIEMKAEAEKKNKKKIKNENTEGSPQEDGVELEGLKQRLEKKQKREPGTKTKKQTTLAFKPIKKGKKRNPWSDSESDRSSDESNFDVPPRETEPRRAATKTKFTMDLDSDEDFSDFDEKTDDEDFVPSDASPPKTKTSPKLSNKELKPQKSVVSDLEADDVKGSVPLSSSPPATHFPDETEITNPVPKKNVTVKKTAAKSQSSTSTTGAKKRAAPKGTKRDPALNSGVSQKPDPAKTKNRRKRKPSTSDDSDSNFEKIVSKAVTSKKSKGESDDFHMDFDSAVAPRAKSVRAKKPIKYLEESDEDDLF
In short: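 Cleavage assay: 10U hTopoII on negatively supercoiled pRYG plasmid, in 1% (v/v) DMSO. Etoposide as positive control. Agarose gel run in the presence of ethidium bromide separates supercoiled substrate from linearized plasmid intermediate.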

Escherichia coli [3] = assay: Inhibition of Escherichia coli DNA gyrase assessed as reduction in enzyme-mediated supercoiling activity at 100 uM using ladder of partially relaxed pBlueScript 2 KS+ DNA as substrate after 1 hr by agarose gel electrophoresis method
In short: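 2.5U E. coli DNA gyrase acting on a ladder of partially relaxed forms as substrate, in 1% (v/v) DMSO. Agarose gel run without ethidium bromide separates the relaxed ladder from monomeric supercoiled product.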

[4] = target: T1, DNA topoisomerase 2-alpha; assay: Inhibition of human topoisomerase-2 alpha expressed in baculovirus infected insect cells assessed as reduction in enzyme-meditaed supercoiled pRYG DNA substrate relaxation at 100 uM in presence of buffer containing 2-mercaptoethanol after 30 mins by agarose gel electrophoresis method
In short: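 2U hTopoII on covalently closed negatively supercoiled pRYG plasmid, in 1% (v/v) DMSO. Home-made reaction buffer with 2-mercaptoethanol as reducing agent. Etoposide, ICRF-187 and merbarone as controls. Agarose gel run without ethidium bromide separates supercoiled substrate from relaxed topoisomers.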

Escherichia coli [5] = assay: Inhibition of Escherichia coli DNA topisomerase-1 assessed as reduction in enzyme-mediated unwinding activity at 100 uM using ladder of partially relaxed pBlueScript 2 KS+ DNA as substrate after 1 hr by agarose gel electrophoresis method
In short: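 E. coli TopoI unwinding assay for intercalation: a ladder of partially relaxed forms as substrate, in 1% (v/v) DMSO. Chloroquine as control. Agarose gel run without ethidium bromide separates the ladder from relaxed products.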

[6] = target: T1, DNA topoisomerase 2-alpha; assay: (§1) Inhibition of human topoisomerase-2 alpha ATPase activity expressed in baculovirus infected insect cells assessed as disappearance of NADH at 10 uM using pBR322 DNA as substrate preincubated for 10 mins followed by ATP addition measured up to 35 mins by spectrophotometric based pyruvate kinase/lactate dehydrogenase coupled enzyme assay relative to control
In short: (§2)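 hTopoII ATPase measured in an ATPase/pyruvate kinase/lactate dehydrogenase linked assay as decline of NADH absorbance at 340 nm. Activity expressed as percent of 1% DMSO control.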

[7] = target: T1, DNA topoisomerase 2-alpha; assay: Inhibition of human topoisomerase-2 alpha expressed in baculovirus infected insect cells assessed as reduction in enzyme-meditaed supercoiled pRYG DNA substrate relaxation in presence of buffer containing DTT after 30 mins by agarose gel electrophoresis method
In short: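 hTopoII relaxation of supercoiled pRYG plasmid in commercial DTT-containing reaction buffer, with compounds at 10, 30 and 100. Gel bands quantified as percent inhibition. Three independent assays, mean + SEM.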

[8] = target: T1, DNA topoisomerase 2-alpha; assay: Inhibition of human topoisomerase-2 alpha expressed in baculovirus infected insect cells assessed as reduction in enzyme-meditaed supercoiled pRYG DNA substrate relaxation at 100 uM in presence of buffer containing DTT after 30 mins by agarose gel electrophoresis method
In short: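 2U hTopoII on covalently closed negatively supercoiled pRYG plasmid, in 1% (v/v) DMSO. Commercial reaction buffer containing DTT. Etoposide, ICRF-187 and merbarone as controls. Agarose gel run without ethidium bromide separates supercoiled forms from relaxed topoisomers.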

[9] = target: T1, DNA topoisomerase 2-alpha; assay: as §1, with “at 30” for “at 10”; in short: as §2
[10] = target: T1, DNA topoisomerase 2-alpha; assay: as §1, with “at 100” for “at 10”; in short: as §2

Row | Compound | inhibition (Escherichia coli [1]) | Activity [2] | inhibition (Escherichia coli [3]) | inhibition [4] | inhibition (Escherichia coli [5]) | inhibition [6] [%] | IC50 [7] [µM] | inhibition [8] | inhibition [9] [%] | inhibition [10] [%]
1 | O=C1C(O)=C(C(c2ccc([N+](=O)[O-])cc2)c2c(O)c3ccccc3oc2=O)C(=O)c2ccccc21 (centres undefined) | inactive | inactive | inactive | Active | inactive | 34 | 10 to 30 | Active | 39 | 61
2 | O=C1C(O)=C(C(c2ccc3c(c2)OCO3)c2c(O)c3ccccc3oc2=O)C(=O)c2ccccc21 (centres undefined) | inactive | inactive | inactive | Active | inactive | 43 | 10 to 30 | Active | 67 | 94
3 | C[C@@H](CN1CC(=O)NC(=O)C1)N1CC(=O)NC(=O)C1 |  |  |  | inactive |  |  |  | Active |  | 
4 | O=C(O)c1cn(C2CC2)c2cc(N3CCNCC3)c(F)cc2c1=O |  |  | Active |  |  |  |  |  |  | 
5 | COc1cc([C@@H]2c3cc4c(cc3[C@@H](O[C@@H]3O[C@@H]5CO[C@@H](C)O[C@H]5[C@H](O)[C@H]3O)[C@H]3COC(=O)[C@H]23)OCO4)cc(OC)c1O |  | Active |  | inactive |  |  |  | Active |  | 
6 | O=C1C(O)=C(C(c2ccccc2)c2c(O)c3ccccc3oc2=O)C(=O)c2ccccc21 (centres undefined) | inactive | inactive | inactive | Active | inactive | 69 | 10 to 30 | Active | 87 | 94
7 | O=C1C(O)=C(C(c2ccc(Br)cc2)c2c(O)c3ccccc3oc2=O)C(=O)c2ccccc21 (centres undefined) | inactive | inactive | inactive | Active | inactive | 40 | 10 to 30 | Active | 57 | 96
8 | O=C1NC(=S)NC(=O)C1C(=O)Nc1ccccc1 |  |  |  | inactive |  |  |  | Active |  | 
9 | O=C1C(O)=C(C(c2ccc(Cl)cc2)c2c(O)c3ccccc3oc2=O)C(=O)c2ccccc21 (centres undefined) | inactive | inactive | inactive | Active | inactive | 61 | 10 to 30 | Active | 78 | 94
10 | CCN(CC)CCCC(C)Nc1ccnc2cc(Cl)ccc12 (centres undefined) | Active |  |  |  |  |  |  |  |  | 
11 | O=C1C(O)=C(C(c2ccc(F)cc2)c2c(O)c3ccccc3oc2=O)C(=O)c2ccccc21 (centres undefined) | inactive | inactive | inactive | Active | inactive | 67 | 10 to 30 | Active | 90 | 94
12 | O=C1C(O)=C(C(c2ccccc2F)c2c(O)c3ccccc3oc2=O)C(=O)c2ccccc21 (centres undefined) | inactive | inactive | inactive | Active | inactive | 24 | 10 to 30 | Active | 30 | 82
